Calls of active or inactive are those of the source. The rule behind the calls is not given here.
Columns and labels:
[1] = system: Mus musculus; experiment: Anti-inflammatory activity in C57BL/6 mouse model of unilateral ureter obstruction-induced kidney inflammation and fibrosis assessed as reduction in Ccl2 mRNA expression at 3 mg/kg, ip dosed daily for 7 days by real-time qPCR analysis; format: functional, organism-based; details: time 7.0 day
Procedure, shortened: (§1)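 Mice with unilateral ureter obstruction to induce kidney inflammation and fibrosis, given compound or vehicle intraperitoneally. Ligated (UUO) and contralateral kidneys taken at day 7. Fibrosis read by AZAN and Sirius Red staining, with Sirius Red imaged under bright and polarized light. Macrophages detected by F4/80 staining, quantified as positive area. Col1a1, FN1, TNFα and Ccl2 mRNA measured in whole-kidney homogenates by real-time qRT-PCR normalized to GAPDH.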

[2] = system: Mus musculus; experiment: Anti-fibrotic activity in C57BL/6 mouse model of unilateral ureter obstruction-induced kidney inflammation and fibrosis assessed as inhibition of tubulo-interstitial fibrosis by measuring reduced blue staining of collagen fibers in AZAN-stained sections at 3 mg/kg, ip dosed daily for 7 days by AZAN trichrome staining method; format: functional, organism-based; details: time 7.0 day; procedure, shortened: as §1
[3] = Cmax in Swiss CD-1 mouse at 3 mg/kg, po administered as single dose by LC-MS analysis; format: ADME, organism-based; design: route oral, dose 3 mg/kg; details: in vivo
Procedure, shortened: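 Male Swiss CD-1 mice received a single oral dose of 3 mg/kg in 1% methylcellulose/Tween80 (99:1); nine mice treated, three vehicle controls, three mice per time point. Serum analyzed by LC-MS for concentration–time profile.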

[4] = system: HepG2; experiment: Cytotoxicity in human HepG2 cells assessed as effect on cell viability up to 25 uM incubated for 48 hrs by CellTiter-Glo luminescent cell viability assay; format: cell-based; details: hepg2, 48 h
Procedure, shortened: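 Cell viability measured by CellTiter-Glo luminescence, quantifying ATP as an indicator of viable cells.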

[5] = target: T1, Polyunsaturated fatty acid lipoxygenase ALOX15 (Homo sapiens) (UniProt P16050); experiment: Activation of 15-LOX in human PMNL pre-incubated for 15 mins before addition of AA and A23187 and measured after 10 mins by HPLC/UV assay; details: filed as activator, time 25.0 min
T1 sequence (whole entry): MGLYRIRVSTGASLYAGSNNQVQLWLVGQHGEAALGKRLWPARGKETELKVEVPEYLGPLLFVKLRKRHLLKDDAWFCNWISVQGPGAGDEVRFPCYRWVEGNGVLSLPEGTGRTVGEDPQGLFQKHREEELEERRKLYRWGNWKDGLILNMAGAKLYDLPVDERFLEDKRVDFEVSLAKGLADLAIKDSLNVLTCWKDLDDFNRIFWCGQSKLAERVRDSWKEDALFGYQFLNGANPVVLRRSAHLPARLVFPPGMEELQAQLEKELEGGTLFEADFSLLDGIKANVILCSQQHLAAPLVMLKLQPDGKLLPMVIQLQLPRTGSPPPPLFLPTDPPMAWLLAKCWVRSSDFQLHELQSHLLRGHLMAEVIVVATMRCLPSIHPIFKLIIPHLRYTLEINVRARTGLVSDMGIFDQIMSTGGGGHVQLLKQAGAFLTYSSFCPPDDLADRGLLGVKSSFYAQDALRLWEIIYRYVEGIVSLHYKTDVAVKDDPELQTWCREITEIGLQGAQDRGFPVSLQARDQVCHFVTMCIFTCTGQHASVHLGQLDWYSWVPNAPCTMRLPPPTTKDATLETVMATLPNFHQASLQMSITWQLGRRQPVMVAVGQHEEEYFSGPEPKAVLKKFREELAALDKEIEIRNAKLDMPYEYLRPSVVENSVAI

[6] = system: Mus musculus; experiment: Anti-inflammatory activity in C57BL/6 mouse model of unilateral ureter obstruction-induced kidney inflammation and fibrosis assessed as reduction in TNFalpha mRNA expression at 3 mg/kg, ip dosed daily for 7 days by real-time qPCR analysis; format: functional, organism-based; details: time 7.0 day; procedure, shortened: as §1
[7] = target: T2, Polyunsaturated fatty acid lipoxygenase ALOX12 (Homo sapiens) (UniProt P18054); experiment: Activation of 12-LOX in human PMNL pre-incubated for 15 mins before addition of AA and A23187 and measured after 10 mins by HPLC/UV assay; details: filed as activator, time 25.0 min
T2 sequence (whole entry): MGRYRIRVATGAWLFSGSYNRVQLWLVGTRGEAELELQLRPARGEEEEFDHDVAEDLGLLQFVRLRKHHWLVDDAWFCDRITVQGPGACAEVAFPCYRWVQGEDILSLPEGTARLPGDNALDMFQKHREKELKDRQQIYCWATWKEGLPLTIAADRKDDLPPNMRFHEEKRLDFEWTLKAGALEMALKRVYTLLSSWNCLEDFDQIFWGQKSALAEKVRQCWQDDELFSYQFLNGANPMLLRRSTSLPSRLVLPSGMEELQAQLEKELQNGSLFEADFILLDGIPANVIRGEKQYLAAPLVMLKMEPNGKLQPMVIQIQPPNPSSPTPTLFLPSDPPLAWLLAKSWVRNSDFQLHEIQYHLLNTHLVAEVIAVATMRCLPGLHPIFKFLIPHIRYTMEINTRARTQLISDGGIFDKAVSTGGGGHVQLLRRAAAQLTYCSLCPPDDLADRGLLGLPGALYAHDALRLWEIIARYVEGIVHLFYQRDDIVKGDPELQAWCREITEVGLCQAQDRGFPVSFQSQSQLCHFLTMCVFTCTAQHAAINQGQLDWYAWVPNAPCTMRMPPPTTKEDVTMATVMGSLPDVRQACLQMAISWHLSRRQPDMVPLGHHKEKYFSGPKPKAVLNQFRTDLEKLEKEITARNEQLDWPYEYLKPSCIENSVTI

[8] = organism: Mus musculus; experiment: Inhibition of sEH in naive mouse assessed as increase in plasma EET/DHET ratio level; format: functional
Procedure, shortened: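 Plasma from naive mice given a single oral 3 mg/kg dose analyzed for EET/DHET ratio as a read-out of sEH inhibition.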

- Cmax [3]: 700 nM
- Activity [5]: Active
- Activity [7]: Active
Compound: C[C@H](C#Cc1cccc(C(=O)NCCC(c2ccc(F)cc2)c2ccc(F)cc2)c1)N(O)C(N)=O
- Activity [1]: Active
- Activity [2]: Active
- Activity [4]: Non-Toxic
- Activity [6]: Active
- Activity [8]: Active

— ChEMBL document CHEMBL4725418, “Design, Synthesis, and Structure-Activity Relationship Studies of Dual Inhibitors of Soluble Epoxide Hydrolase and 5-Lipoxygenase” (J Med Chem, 2020)
